# Results: ChEMBL document CHEMBL6092225, “Design, Synthesis, and Biological Evaluation of [1,2,5]Oxadiazolo[3,4-b]pyridin-7-ol as Mitochondrial Uncouplers for the Treatment of Obesity and Metabolic Dysfunction-Associated Steatohepatitis” (J Med Chem, 2024)
# Calls of active or inactive are those of the source. The rule behind the calls is not given here.
# Assays:
# L6 [1] = test: (§1) Induction of oxygen consumption rate in rat L6 cells upto 200 uM measured for 90 mins by Seahorse assay relative to BAM15; assay type: functional
# [2] = Induction of oxygen consumption rate in rat L6 cells measured for 90 mins by Seahorse assay; assay type: functional, cell-based
# [3] = as §1; assay type: functional; details: 1.5 h, up to 200 µM
# L6 [4] = test: Induction of oxygen consumption rate in rat L6 cells at 10 uM measured for 90 mins in presence of oligomycin by Seahorse assay; assay type: functional, cell-based
# How it was run: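 L6 myoblasts in unbuffered DMEM with pyruvate and glutamine (pH 7.4) on Seahorse XF. Mitochondrial stress test: oligomycin 1 µM or vehicle injected, then compound at 10 µM, then antimycin A 10 µM plus rotenone 1 µM at set times. n = 3 wells per condition, mean ± SEM.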
# Mus musculus [5] = test: Anti-obesity activity in diet-induced Gubra-Amylin NASH C57BL/6 mouse model of MASH assessed as decrease in liver triglyceride level at 200 mg/kg, po for 4 weeks; assay type: functional, organism-based
# How it was run: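 GAN-diet male C57BL/6 mice dosed 200 mg/kg daily in food for 4 weeks. Liver harvested at end, frozen in liquid nitrogen, lipid extracted. Extract heated 10 min at 37 °C, then triglyceride measured by colorimetric assay and normalized to initial grams extracted.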
# Mus musculus [6] = test: Anti-obesity activity in diet-induced Gubra-Amylin NASH C57BL/6 mouse model of MASH assessed as decrease in plasma ALT level at 200 mg/kg, po for 4 weeks; assay type: functional, organism-based
# How it was run: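 GAN-diet male C57BL/6 mice given compound admixed in diet at 200 mg/kg daily for 4 weeks. Terminal EDTA plasma taken by cardiac puncture under isoflurane. ALT activity measured by kit assay, samples diluted 1:8 in ALT assay buffer.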
# Mus musculus [7] = test: Anti-obesity activity in diet-induced Gubra-Amylin NASH C57BL/6 mouse model of MASH assessed as decrease in fat mass at 200 mg/kg, po for 4 weeks by EchoMRI analysis; assay type: functional, organism-based
# How it was run: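 Male C57BL/6 mice kept on GAN diet for 33 weeks, then fed GAN diet with or without compound admixed at 200 mg/kg daily for 4 weeks. Fat and lean mass measured weekly by EchoMRI.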
# Mus musculus [8] = test: Anti-obesity activity in diet-induced Gubra-Amylin NASH C57BL/6 mouse model of MASH assessed at 200 mg/kg, po for 4 weeks by EchoMRI analysis
# [9] = Toxicity in C57BL/6 mouse assessed as change in appetite at 30 to 1000 mg/kg, po measured for 24 hrs; assay type: organism-based; details: in vivo, dose 30-1000 mg/kg
# How it was run: (§2)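 Male C57BL/6 mice, 9 weeks old, given vehicle or compound at 30, 100, 300 or 1000 mg/kg by single oral gavage. Monitored 24 h after dosing for core temperature by rectal probe, body weight and food intake. n = 3, mean ± SEM.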
# Mus musculus [10] = test: Effect on liver mass in diet-induced Gubra-Amylin NASH C57BL/6 mouse model of MASH at 200 mg/kg, po for 4 weeks; assay type: functional, organism-based
# How it was run: (§3)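 Male C57BL/6 mice, GAN diet from 5/6 weeks old for 33 weeks, then single-housed and stratified by baseline body weight and body composition. Fed GAN diet alone or GAN diet admixed with compound at 200 mg/kg for 4 weeks, fresh compound daily. Body weight and food intake measured daily, body composition weekly by EchoMRI, organs weighed at end.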
# [11] = Toxicity in C57BL/6 mouse assessed as drug tolerance upto 1000 mg/kg, po measured for 24 hrs; assay type: organism-based; details: in vivo; how it was run: as §2
# Mus musculus [12] = test: Effect on fibrosis stage of liver in diet-induced Gubra-Amylin NASH C57BL/6 mouse model of MASH at 200 mg/kg, po for 4 weeks; assay type: functional, organism-based
# Mus musculus [13] = test: Effect on calorie intake in diet-induced Gubra-Amylin NASH C57BL/6 mouse model of MASH at 200 mg/kg, po; assay type: functional, organism-based; how it was run: as §3
# [14] = Induction of oxygen consumption rate in rat L6 cells assessed as increase in respiration at 10 uM measured for 90 mins in presence of BAM15 by Seahorse assay relative to control; assay type: functional; details: 1.5 h
# Mus musculus [15] = test: Anti-obesity activity in diet-induced Gubra-Amylin NASH C57BL/6 mouse model of MASH assessed as decrease in NAFLD activity score at 200 mg/kg, po for 4 weeks; assay type: functional, organism-based; how it was run: as §3
# [16] = Toxicity in C57BL/6 mouse assessed as change in body temperature at 30 to 1000 mg/kg, po measured for 24 hrs; assay type: organism-based; details: in vivo, dose 30-1000 mg/kg; how it was run: as §2
# [17] = Toxicity in C57BL/6 mouse assessed as change in body weight at 30 to 1000 mg/kg, po measured for 24 hrs; assay type: organism-based; details: in vivo, dose 30-1000 mg/kg; how it was run: as §2
Compound,EC50 [2],Activity (L6 [1]),also measured
CCCCc1ccc(Nc2cnc3nonc3c2O)cc1,,,EC50 ([2]; read-out: EC50): 1 µM
CC(C)(C)Oc1ccc(Nc2cnc3nonc3c2O)cc1,,,Activity [3]: 20%; EC50 ([2]; read-out: EC50): 6 µM
Oc1c(Nc2ccc(-c3ccc(F)cc3)cc2)cnc2nonc12,,,Activity [3]: 60%
Oc1c(Nc2cccc(-c3ccccc3)c2)cnc2nonc12,,,Activity [3]: 20%; EC50 ([2]; read-out: EC50): 6 µM
N#Cc1ccc(Nc2cnc3nonc3c2O)cc1,Not_active,inactive,
Oc1c(Nc2ccc(-c3ccc(F)c(F)c3)cc2)cnc2nonc12,Not_active,inactive,
Oc1c(Nc2ccc(-c3cc(F)ccc3F)cc2)cnc2nonc12,Not_active,inactive,
Oc1c(-c2ccc(-c3ccc(F)cc3)cc2)cnc2nonc12,Not_active,inactive,
Oc1c(Nc2ccc(-c3cccc(Cl)c3)cc2)cnc2nonc12,,,Activity (L6 [4]): Active; Action Of Drug Suggests Proton Transport Into Matrix Independent Of Atp Synthase; Activity Of Drug Requires Electron Transport Chain Activity; Activity (Mus musculus [5]): Active; Activity (Mus musculus [6]): Active; Activity (Mus musculus [7]): Active; Activity Of Drug Indicates Improved Body Composition; Activity (Mus musculus [8]): Active; Activity [9]: Non-toxic; Activity (Mus musculus [10]): Not active; No Significant Change In Liver Mass Was Observed But Showed Improvements In Fatty Liver Disease Phenotypes; Activity [11]: Non-toxic; Activity (Mus musculus [12]): inactive; Activity (Mus musculus [13]): inactive; Activity [14]: 300%; Activity (Mus musculus [15]): Active; The Occurence Is Due To Decreased Hepatic Steatosis; Activity [16]: Non-toxic; Activity [17]: Non-toxic
Oc1c(Nc2ccc(-c3ccc(Cl)cc3)cc2)cnc2nonc12,,,Activity [3]: 57%
Oc1c(Nc2ccccc2-c2ccccc2)cnc2nonc12,Not_active,inactive,

# Now from value to compound, other results behind:
EC50 [2],Compound,Activity (L6 [1]),also measured
Not_active,Oc1c(Nc2ccc(C(F)(F)F)nc2)cnc2nonc12,inactive,
Not_active,CC1(C)c2ccccc2-c2ccc(Nc3cnc4nonc4c3O)cc21,inactive,
Not_active,Oc1c(Nc2ccc(-c3cccc(F)c3F)cc2)cnc2nonc12,inactive,
Not_active,CC(=O)c1ccc(Nc2cnc3nonc3c2O)cc1,inactive,
Not_active,Oc1c(Nc2ccc(-c3ccc(C(F)(F)F)cc3)cc2)cnc2nonc12,inactive,
Not_active,Oc1c(Nc2ccc(-c3cccc(Cl)c3Cl)cc2)cnc2nonc12,inactive,
Not_active,Oc1c(Nc2ccc(F)nc2)cnc2nonc12,inactive,
Not_active,Oc1c(Nc2ccc(-c3ccccc3F)cc2)cnc2nonc12,inactive,
